Compounds with a hit are over-represented: about 3.8% of the library has one in this group of screens.
KCNK3 block: human KCNK3 channel inhibition, primary screen; CHO-KCNK3 thallium flux, FluxOR fluorescence; stronger effect = lower value; B-score at 10 µM; 340,000 tested, 0.84% active; AID 602410;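 active = B-score under library mean minus 4 SD, starting fluorescence ratio at most library mean plus 5 SD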;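 also: more negative B-score means stronger inhibition of thallium flux through KCNK3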
Kir21 block: inhibitors of mouse Kir2.1 inward-rectifier potassium channel; P35561; HEK293-Kir2.1, FluxOR thallium flux fluorescence; stronger effect = lower value; B-score at 10 µM; 310,000 tested, 0.85% active; AID 1672;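 active = fluorescence ratio B-score at or below minus 3 SD of library scores, with starting-brightness B-score within 2 SD, cut at about -4.2 in these data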;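 also: channel flux triggered by added potassium and thallium sulfate stimulus; B-score of peak minus minimum fluorescence over baseline after thallium stimulus; more negative B-score means stronger Kir2.1 block with less thallium influx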
KCNQ1 block: inhibitors of human KCNQ1 potassium channel; CHO-K1 KCNQ1, FluxOR thallium flux fluorescence; stronger effect = higher value; B-score at 10 µM; 310,000 tested, 1.3% active;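 active = compounds whose thallium flux B-score, printed positive for inhibition, exceeds three library SD while starting fluorescence stays within three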;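 also: channel opened by potassium depolarization with thallium stimulus after 20 min compound exposure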
KCNK9 inh: human KCNK9 channel inhibition | HEK293 KCNK9, FluxOR thallium flux fluorescence; stronger effect = lower value | B-score at 10 µM | 310,000 tested, 1.2% active | AID 488922;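 active = ratio B-score over 3 SD below the library mean, with starting fluorescence within 5 SD of its mean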;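 also: negative B-score means less thallium flux so channel inhibition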
hERG rescue: shields human hERG channel from block by proarrhythmic agents; Q12809; CHO-hERG, FluxOR thallium flux, dofetilide IC70 present; activation (rescue from dofetilide block), less the hit threshold, % at 10 µM; 310,000 tested, 0.51% active; AID 1511;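 active = activation above the mean of controls blocked by dofetilide plus 5 SD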;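 also: thallium influx through hERG after potassium depolarization seen as dye fluorescence rise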
KCNQ1 act: potentiates or activates the human KCNQ1 potassium channel; P51787; CHO-K1 KCNQ1, thallium flux FluxOR fluorescence; stronger effect = higher value; B-score at 10 µM; 310,000 tested, 0.35% active;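 active = fluorescence ratio B-score, a plate-corrected score, at least three library SD, with initial intensity B-score within 5 SD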
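Assay system: stable KCNQ1 CHO-K1 line; medium: assay buffer, equal DMSO in all wells; timing: 90 min dye loading and 20 min compound exposure, both at room temperature; technique: kinetic FluxOR thallium fluorescence, 10-s 1-Hz baseline, 110-s post-stimulus read; read-out basis: B score of baseline-normalized fluorescence ratio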
* = called active by the depositor; i = inactive; . = no result shown.

SMILES | KCNK3 block | Kir21 block | KCNQ1 block | KCNK9 inh | hERG rescue | KCNQ1 act
C#CCN[C@H](C)Cc1ccccc1 | i | . | . | . | . | .
CSc1ccc(CNC(C)C(O)c2ccccc2)cc1 (stereo not given) | i | -5.52* | i | i | -16.1 | i
COc1cccc(-n2c(C)nc3ccccc3c2=O)c1 | i | -1.15 | i | i | 0.1 | i
Cc1cccc(OP(=O)(NCc2ccccc2)Oc2cccc(C)c2)c1 | i | 1.38 | i | i | -6.3 | i
COc1ccccc1CN1CCCC(C(=O)c2ccccc2OC)C1 (stereo not given) | i | -0.91 | i | i | -5.5 | i
Cc1ccc(-c2cc(-c3ccc(C)cc3)[n+](-c3ccc(C(=O)O)cc3)c(-c3ccc(C)cc3)c2)cc1 | i | 2.07 | i | i | -2.1 | i
COc1cc(CCN)ccc1O | i | . | . | . | . | .
CCOc1cc(CNCCc2c[nH]c3ccccc23)cc(Cl)c1OC | i | -5.6* | i | i | -17.9 | i
CN1CCN(c2ccc([N+](=O)[O-])c3no[n+]([O-])c23)CC1 | i | -6.62 | 10* | i | -36.3 | i
CN(C)CCSC1c2ccccc2CSc2ccccc21 (stereo not given) | i | -0.71 | i | i | -10.3 | i
CC12CN3CC(C)(CN(C1)C31CCOCC1)C2=O | i | 1.54 | i | i | -4.0 | i
CC(Cc1ccccc1)NCc1ccccc1O (stereo not given) | i | -5.51* | i | i | -9.5 | i
COc1ccc(-c2cc(-c3ccccc3)[n+](C)c(-c3ccccc3)c2)cc1 | i | -2.49 | 12* | i | -28.4 | i
CC(N)Cc1ccccc1Sc1ccc(O)cc1 (stereo not given) | . | -4.01 | i | i | -7.8 | i
O=C(c1ccc(-c2ccccc2)cc1)C1CCCN(Cc2ccn[nH]2)C1 (stereo not given) | i | -1.82 | i | i | -8.9 | 8*
O=C(Cn1cc(C(=O)c2ccccc2)c2ccccc21)NCc1ccco1 | i | -1.14 | i | -8.98* | -8.1 | i
CCC(CC)NC1CCCCC1OC (stereo not given) | i | 1.93 | i | i | -7.8 | i
COc1ccc(S(=O)(=O)NC(CC(=O)N2CCC3(CC2)OCCO3)C(C)C)cc1 (stereo not given) | i | 0.98 | i | i | 0.2 | i
CCN1CCN(c2cc(N3CCCC3)c([N+](=O)[O-])cc2F)CC1 | i | -4.24* | i | i | -5.8 | i
CN1CSC(=S)N(C)C1 | i | 0.11 | 13* | i | -28.7 | i
CC1(C)CSC(=NCc2ccccc2)N1 | i | 0.11 | i | i | -6.1 | 7*
Cc1ccc(C(=O)N[C@@H](C)CN2C3=NC[C@@H](Cc4ccccc4)N3C[C@H]2Cc2ccc(O)cc2)cc1Br | . | -5.71* | i | i | -21.1 | i
O=C(Cc1ccccc1)Oc1cccc(N2C(=O)CCC2=O)c1 | i | 2.87 | i | i | -5.1 | i
Cc1ccc2c(c1)C1CN(C)CCC1N2C(=O)c1ccc(Br)o1 (stereo not given) | i | 0.01 | i | i | -5.3 | i
C[n+]1c(-c2ccccc2)cc(CCCCc2cc(-c3ccccc3)[n+](C)c(-c3ccccc3)c2)cc1-c1ccccc1 | i | -0.16 | 7* | i | -20.6 | i
CCOc1ccc(-n2c(O)c(/C=C3\C=Nc4ccccc43)c(=O)[nH]c2=O)cc1 | i | -0.54 | 9* | i | -4.6 | i
Cc1ccc(C(=O)N[C@@H](C)CN2C3=NC[C@H](Cc4ccccc4)N3C[C@H]2Cc2ccc(O)cc2)cc1Br | . | -5.39* | i | i | -19.1 | i
CC(=O)c1ccc(NC(=O)N2C[C@H]3C[C@@H](C2)c2cccc(=O)n2C3)cc1 | i | -0.08 | i | i | -8.9 | i
C1CCC2S[C@H]3CCCCC3NC2C1 (stereo not given in full) | i | 0.29 | i | i | 5.3* | i
